From ChEMBL document CHEMBL1143957, “Inhibitory property of the Piper betel phenolics against photosensitization-induced biological damages” (Bioorg Med Chem, 2008) come the findings set out here.

In data set [1] the test system is L929. Put plainly: Prevention of 5 mins photoirradiation-induced damage in mouse L929 cells assessed as survival at 18 uM by MTT assay. The class given is functional. The following applies: L929, light or radiation study, read-out: Survival. On the technique in general: Tetrazolium dyes change colour on reduction, which living cells bring about.
The subject of data set [2] is L929. The experiment in a line: Prevention of 15 mins photoirradiation-induced damage in mouse L929 cells assessed as survival at 9 uM by MTT assay. The class given is functional. The following applies: L929, light or radiation study, 0.25 h, read-out: Activity. An outline of the steps:
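L929 mouse fibroblasts (RPMI 1640, 10% heat-inactivated FCS, 37 °C, 5% CO₂) were seeded at 2 × 10⁴ cells/well, preincubated with test agent in serum-free RPMI for 2 h, then given methylene blue (9 or 18 µM) in PBS for 2 h. Cells were washed and exposed to a 100 W tungsten lamp at room temperature for 0–15 min, then grown in 10% FCS RPMI for 72 h. Viability was measured by MTT (0.5 mg/mL, 4 h), SDS lysis and A550; n = 5.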

For data set [3], the system named is L929. The experiment in a line: Prevention of 10 mins photoirradiation-induced damage in mouse L929 cells assessed as survival at 18 uM by MTT assay. The class given is functional. The following applies: L929, light or radiation study, read-out: Survival.
Data set [4] can be described thus: Cytotoxicity against mouse L929 cells assessed as survival at 18 uM after 20 hrs by MTT method relative to control. The class given is cell-based. The following applies: read-out: Survival.
The nature of data set [5]: Cytotoxicity against mouse L929 cells assessed as survival at 9 uM after 20 hrs by MTT method relative to control. The class given is cell-based. The following applies: read-out: Survival.
Data set [6] concerns L929. Put plainly: Prevention of 15 mins photoirradiation-induced damage in mouse L929 cells assessed as survival at 18 uM by MTT assay. Particulars: L929, light or radiation study, 0.25 h, read-out: Survival. The class given is functional.
Data set [7] has as its system Liver. The experiment in a line: Protection against photoirradiation-induced lipid peroxidation damage in rat liver mitochondria at 100 mM. The class given is functional. An outline of the steps: (§1)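 Rat liver mitochondria (0.5 mg protein/mL final) with methylene blue (50 µg/mL) and test agent in KH₂PO₄–KOH buffer pH 7.4, held at 37 °C and irradiated 30 min with a 100 W tungsten lamp (32.45 W m⁻²). TBARS were measured after 15 min boiling with TBA/TCA/EDTA/HCl reagent, centrifugation and A532 against a malonaldehyde standard. Unirradiated endogenous TBARS were subtracted. Results are % protection, mean ± SEM, n = 5.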

For data set [8], the system named is Liver. The experiment in a line: Protection against 30 mins photoirradiation-induced lipid peroxidation damage in rat liver mitochondria assessed as prevention of TBARS formation at 2 mM. The class given is functional. An outline of the steps:
as §1

For data set [9], the system named is Liver. Put plainly: Protection against photoirradiation-induced lipid peroxidation damage in rat liver mitochondria at 10 mM. The class given is functional. An outline of the steps: as §1
The subject of data set [10] is Liver. Put plainly: Protection against 30 mins photoirradiation-induced lipid peroxidation damage in rat liver mitochondria assessed as prevention of TBARS formation at 180 uM. The class given is functional. Summed up:
as §1

Data set [11] has as its system Liver. The experiment in a line: Protection against 30 mins photoirradiation-induced lipid peroxidation damage in rat liver mitochondria assessed as prevention of TBARS formation at 30 uM. The class given is functional. An outline of the steps:
as §1

Data set [12] has as its system Liver. Put plainly: Protection against 30 mins photoirradiation-induced lipid peroxidation damage in rat liver mitochondria assessed as prevention of TBARS formation at 60 uM. The class given is functional. Summed up: as §1
Data set [13] has as its system Liver. Put plainly: Protection against 30 mins photoirradiation-induced damage in rat liver mitochondria assessed as reduction of lipid hydroperoxide formation at 180 uM. The class given is functional. Also noted: scale not given: the % may be the effect or the level left. An outline of the steps:
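Lipid hydroperoxide read-out: mitochondrial protein (0.5 mg/mL) plus methylene blue (50 µg/mL) with test agent at 180 µM added before a 30 min photo-irradiation. LOOH was quantified as absorbance at 560 nm. Mean ± SEM, n = 5.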

Data set [14] can be described thus: Cytotoxicity against mouse L929 cells assessed as survival at 20 uM after 20 hrs by MTT method relative to control. The class given is cell-based. The following applies: read-out: Survival.
Data set [15] has as its system L929. The experiment in a line: Prevention of 5 mins photoirradiation-induced damage in mouse L929 cells assessed as survival at 10 uM by MTT assay. The class given is functional. The following applies: L929, light or radiation study, read-out: Survival.
Data set [16] deals with L929. The experiment in a line: Prevention of 10 mins photoirradiation-induced damage in mouse L929 cells assessed as survival at 10 uM by MTT assay. The class given is functional. Particulars: L929, light or radiation study, read-out: Survival.
Data set [17] has as its system L929. Put plainly: Prevention of 15 mins photoirradiation-induced damage in mouse L929 cells assessed as survival at 5 uM by MTT assay. The class given is functional. The following applies: L929, light or radiation study, 0.25 h, read-out: Survival.
Data set [18] is described as follows: Cytotoxicity against mouse L929 cells assessed as survival at 10 uM after 20 hrs by MTT method relative to control. The class given is cell-based. The following applies: read-out: Survival.
Data set [19] has as its system L929. Put plainly: Prevention of 15 mins photoirradiation-induced damage in mouse L929 cells assessed as survival at 10 uM by MTT assay. The following applies: L929, light or radiation study, 0.25 h, read-out: Survival. The class given is functional.
Data set [20] can be described thus: Cytotoxicity against mouse L929 cells assessed as survival at 5 uM after 20 hrs by MTT method relative to control. The class given is cell-based. The following applies: read-out: Survival.
Data set [21] has as its system L929. Put plainly: Prevention of 5 mins photoirradiation-induced damage in mouse L929 cells assessed as survival at 5 uM by MTT assay. The class given is functional. The following applies: L929, light or radiation study, read-out: Survival.
The subject of data set [22] is L929. The experiment in a line: Prevention of 10 mins photoirradiation-induced damage in mouse L929 cells assessed as survival at 5 uM by MTT assay. The class given is functional. The following applies: L929, light or radiation study, read-out: Survival.

For the compound `CN(C)c1ccc2nc3ccc(N(C)C)cc3[s+]c2c1` [METHYLENE BLUE ANHYDROUS], the viability at 18 µM was found to be 67.6% with L929 [1], 64.4% in the data set with L929 [3] and 48.9% in the data set with L929 [6]. The viability at 9 µM in the data set with L929 [2] stood at 14%. For the same compound, in [4], the viability at 20 h, 18 µM was 95.3%. The viability at 20 h, 9 µM in data set [5] is 102%.

On to `OC[C@@H](O)[C@@H](O)[C@H](O)[C@H](O)CO`, for which the Activity with Liver [7] was 20.1%.

With `COc1cc(C=O)ccc1O`, the Activity in the data set on Liver [8] stood at 34%.

`O=C1O[C@H]([C@@H](O)CO)C(O)=C1O` displayed an Activity in the data set with Liver [9] of 25.7%.

On to `C=CCc1ccc(OC)c(O)c1`, for which the Activity in the data set on Liver [10] worked out at 72%; in the data set with Liver [11], 22%; in the data set on Liver [12], 40%; in the data set on Liver [13] it was 61.5%.

Take `C=CCc1ccc(O)c(O)c1` [HYDROXYCHAVICOL]: in [14], the viability at 20 h, 20 µM amounted to 75.7%. Moreover, the viability at 9 µM in the data set with L929 [2] came to 6%. Moreover, the Activity in the data set on Liver [10] came out at 86%; in the data set with Liver [11] it was 32%; in the data set with Liver [12], 48%; with Liver [13] it was 87%. The viability at 10 µM is 94.2% in the data set with L929 [15], 92.2% in the data set with L929 [16] and 82.9% in the data set with L929 [19]. Moreover, the viability at 5 µM in the data set with L929 [17] is 85.4%; with L929 [21] it was 89.1%; with L929 [22], 88.3%. Also, the viability at 20 h, 10 µM in [18] is 96.5%. The viability at 20 h, 5 µM in data set [20] came to 96.2%.

In the case of `N[C@@H](CCC(=O)N[C@@H](CS)C(=O)NCC(=O)O)C(=O)O`, the Activity with Liver [9] worked out at 35.6%.
